Experimental data: ChEMBL document CHEMBL1121727, “Synthesis and biological activity of certain derivatives of oxazinomycin and related oxadiazole nucleosides” (J Med Chem, 1981)
Calls of active or inactive are those of the source. No cut-off for these calls is given here.

Assays:
L1210 [1] = experiment: Antitumor activity against L1210 cells; Inactive; assay type: functional, cell-based; conditions: Mus musculus
P388 = experiment: Antitumor activity against leukemia P388 cells; Inactive; assay type: functional, cell-based; conditions: Mus musculus
Human alphaherpesvirus 1 [2] = experiment: In vitro antiviral activity against herpes simplex virus/1(HSV/1) expressed as viral rating (VR); Inactive; assay type: functional, organism-based
In short: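 Tested in vitro in KB cells infected with HSV type 1 at 1000 to 1 μg/mL. Plates were incubated 72 h at 37 °C, and inhibition of viral cytopathic effect was scored as a virus rating (VR). VR ≥ 0.5 was taken as moderate to definite activity. Ribavirin and acyclovir served as controls.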

HeLa = experiment: Antitumor activity against HeLa cells; assay type: functional, cell-based; conditions: Homo sapiens
L1210 [3] = experiment: Antitumor activity against L1210 cells; assay type: functional, cell-based; conditions: Mus musculus
L1210 [4] = experiment: Inhibition of RNA, DNA, and protein synthesis in L1210 cells at 8*10e-7 M.
Human alphaherpesvirus 1 [5] = experiment: In vitro antiviral activity against herpes simplex virus/1(HSV/1) expressed as viral rating (VR); assay type: functional
In short: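 Antiviral assay in KB cells against HSV type 1 over 1000 to 1 μg/mL. Inhibition of viral cytopathic effect was read after 72 h at 37 °C and scored as virus rating (VR). VR ≥ 0.5 was taken as moderate to definite activity. Ribavirin and acyclovir served as controls.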

SMILES	Activity (L1210 [1])	Activity (P388)	VR (Human alphaherpesvirus 1 [5])	other results
C[C@H]1OC(c2coc(=O)[nH]c2=O)[C@H](O)[C@@H]1O (some centres not stated)	inactive	inactive		
O=c1[nH]c(=O)n([C@H]2C[C@H](O)[C@@H](CO)O2)o1	inactive	inactive		VR (Human alphaherpesvirus 1 [2]): inactive
O=c1[nH]c(=O)c([C@@H]2O[C@H](CO)[C@@H](O)[C@H]2O)co1				IC50 (HeLa): 500 nM; IC50 (L1210 [3]): 300 nM; Inhibition (L1210 [4]): 5%
CC(=O)O[C@H]1C[C@H](c2coc(=O)[nH]c2=O)O[C@@H]1CO	inactive	inactive		
O=c1[nH]c(=O)c([C@@H]2O[C@H](COP(=O)(O)O)[C@@H](O)[C@H]2O)co1	inactive	inactive		
Nc1nc2c(ncn2COCCO)c(=O)[nH]1 [ACYCLOVIR]			1.4	
O=c1[nH]c(=O)n(C2O[C@H](CO)[C@@H](O)[C@H]2O)o1 (some centres not stated)	inactive	inactive	0.65	
O=c1[nH]oc(=O)[nH]1	inactive	inactive		VR (Human alphaherpesvirus 1 [2]): inactive
O=c1nc2c(co1)[C@@H]1O[C@H](CO)[C@@H](O)[C@@H]1O2	inactive	inactive		
NC(=O)c1ncn([C@@H]2O[C@H](CO)[C@@H](O)[C@H]2O)n1 [RIBAVIRIN]			1.2	
